This is a sample that favours compounds with a hit; in the whole collection about 1.5% have one here.
RAD54 inh: blocks human RAD54 Holliday junction branch migration; FAM/BHQ fluorescence; inhibition, % at 10.4 µM; hit rate 0.14% among 360,000; AID 602329;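 active = mean normalized replicate activity at least 40 and at least half of replicates scoring 40 or more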;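 also: 0% = median of neutral control wells and 100% = median of positive control wells; inhibitors cause a drop in the FAM fluorescence signal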
Target sequence (Q92698 whole entry, looked up): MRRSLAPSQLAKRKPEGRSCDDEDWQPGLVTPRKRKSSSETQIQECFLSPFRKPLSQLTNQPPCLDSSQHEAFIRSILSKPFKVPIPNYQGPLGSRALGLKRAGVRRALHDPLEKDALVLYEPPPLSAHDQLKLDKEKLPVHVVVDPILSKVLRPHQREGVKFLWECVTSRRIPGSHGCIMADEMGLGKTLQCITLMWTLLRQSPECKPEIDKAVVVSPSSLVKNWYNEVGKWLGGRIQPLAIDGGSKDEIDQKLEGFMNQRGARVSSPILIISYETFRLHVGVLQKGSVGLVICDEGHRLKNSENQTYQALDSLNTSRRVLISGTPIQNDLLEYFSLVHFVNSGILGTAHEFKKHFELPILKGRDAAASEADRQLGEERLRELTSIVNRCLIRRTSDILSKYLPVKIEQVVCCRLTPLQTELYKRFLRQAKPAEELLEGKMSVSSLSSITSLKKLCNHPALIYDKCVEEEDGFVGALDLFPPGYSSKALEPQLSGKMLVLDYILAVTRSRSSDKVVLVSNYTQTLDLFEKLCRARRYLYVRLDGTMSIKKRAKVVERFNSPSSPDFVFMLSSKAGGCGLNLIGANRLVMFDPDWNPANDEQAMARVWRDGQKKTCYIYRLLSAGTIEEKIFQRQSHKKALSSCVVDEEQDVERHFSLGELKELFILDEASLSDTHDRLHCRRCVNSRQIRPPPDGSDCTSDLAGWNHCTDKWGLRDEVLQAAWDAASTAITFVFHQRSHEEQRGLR
MLL AF4-AF9 inh: inhibitors of human MLL-AF4/AF9 interaction; P42568; AlphaScreen, biotin-AF4 peptide binding to FLAG-AF9; inhibition, % at 10 µM; hit rate 0.47% among 350,000; AID 651704;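 active = every replicate reaching a set inhibition limit, whatever the replicate mean, cut at about 25% in these data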;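 also: 0% = plate neutral control median and 100% = total signal loss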
S100A4 MyoIIA: blocks human S100A4 binding to myosin IIA peptide; S100A4/TAMRA-MyoIIA peptide fluorescence polarization; inhibition, % at 10.7 µM; hit rate 0.14% among 360,000;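 active = mean inhibition of at least 70% across replicates, with every replicate also reaching that level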
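Test system: S100A4 monomer protein; Medium: HEPES pH 7.2 with CaCl2, KCl, NaCl, DTT, Triton; Probe or stimulus: TAMRA-labelled myosin IIA heavy-chain peptide probe, 5 nM; Doses: one dose per compound; Times: polarization read 5 min after assay mix addition, stable 5–60 min; Benchmarks: neutral control DMSO, positive control TFP.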
RAD52 inh: blocks human RAD52 DNA annealing. P43351. recombinant RAD52 DNA annealing, FRET fluorescence. inhibition, % at 18.7 µM. hit rate 0.46% among 360,000. AID 651710;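 active = every replicate showing at least 50% inhibition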
dFosB act: mouse delta FosB homodimer activation. AID 493131. P13346. hit rate 0.99% among 340,000. activation, % at 25 µM. purified delta FosB, TAMRA-CDK5 oligo fluorescence polarization; percent of positive-control signal above neutral wells;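 active = mean activation above about 17%, with every replicate also reaching it, limit read from the data, passing the limit was not always enough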
RAD52 DNA ctr: counter-screen for RAD52 inhibitors: DNA binding compounds. hit rate 8% among 1,000. AC50, µM. Salmon sperm DNA/acridine orange FP displacement. shares compounds with RAD52 inh. AID 652128;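 active = fitted half-maximal concentration for signal loss at or below twice the highest dose tested, in every separate run, actives reach about 64 µM in these data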
Numbers without * were called inactive.

For CCN1CCN(c2nc(Nc3ccc(NC(C)=O)cc3)nc(Nc3ccc(NC(C)=O)cc3)n2)CC1 the results were MLL AF4-AF9 inh 7.4, S100A4 MyoIIA -2.3, RAD52 inh 73.2*, dFosB act 72.9* and RAD52 DNA ctr inactive.
`FC(F)(F)c1cc(CCN2CCNC[C@H]2Cc2cccc3ccccc23)cc(C(F)(F)F)c1` gave RAD54 inh 15.6, MLL AF4-AF9 inh 4.1, S100A4 MyoIIA 4.5, RAD52 inh 60.1*, dFosB act 5.8 and RAD52 DNA ctr inactive.
NCCCCCc1cn(CC(=O)NCCCCCCCCCCC(=O)N2CCNCC2)nn1 was read as RAD54 inh -1.9, MLL AF4-AF9 inh 12.9, S100A4 MyoIIA -2.0, RAD52 inh 55.3*, dFosB act 2.6 and RAD52 DNA ctr inactive.
For Cc1ccc(O)c(C(=O)c2cnn(C(=O)c3cccc(S(=O)(=O)N(C)C)c3)c2)c1 the results were RAD54 inh 5.4, MLL AF4-AF9 inh 0.4, S100A4 MyoIIA 13.7, RAD52 inh -1.2 and dFosB act 13.3.
`CCN(Cc1ccccc1)S(=O)(=O)c1ccc(C(=O)N(CCCN(C)C)c2nc3cc(OC)ccc3s2)cc1` gave MLL AF4-AF9 inh 21.2, S100A4 MyoIIA 0.6, RAD52 inh 58.9*, dFosB act -14.4 and RAD52 DNA ctr inactive.
CCOc1ccc(NC(=O)c2nnn(CC(=O)Nc3ccccc3OCC)c2N)cc1 was read as RAD54 inh -15.2 and dFosB act -6.6.
For C#CCOCCOCCOCCNc1nc(N2CCN(C(=O)Cn3cc(CCO)nn3)CC2)nc(N2CCN(C(=O)[C@H]([C@@H](C)CC)n3cc(CCCCN)nn3)CC2)n1 the results were RAD54 inh 8.4, MLL AF4-AF9 inh -3.6, S100A4 MyoIIA 1.0, RAD52 inh -3.0 and dFosB act -15.2.
For O=C1CCN(Cc2ccccc2)CCN1[C@H](CO)Cc1ccccc1 the results were RAD54 inh 7.9 and dFosB act 3.1.
Screening O=C(C1CC1)N1CC2(C1)[C@H](c1ccccc1)[C@H](CO)N2C(=O)c1cccnc1 returned MLL AF4-AF9 inh -3.7, S100A4 MyoIIA 7.1 and RAD52 inh 18.7.
`CCCCCCCCCCOC(=O)Cn1c(COc2ccccc2)[n+](C)c2ccccc21` gave RAD54 inh inconclusive, MLL AF4-AF9 inh inconclusive, S100A4 MyoIIA 2.1, RAD52 inh 70.1*, dFosB act 34.7* and RAD52 DNA ctr inactive.
Screening CCN(CC)CCCNc1nc2ccccc2c2nc(-c3ccncc3)nn12 returned RAD54 inh 109.3*, MLL AF4-AF9 inh 2.4, S100A4 MyoIIA -33.0, RAD52 inh -80.1, dFosB act 66.8* and RAD52 DNA ctr 46.4µM*.
`CCN(CC)CCNC(=O)c1ccc(NC(=O)c2cccc(S(=O)(=O)N3CCc4ccccc43)c2)cc1` gave MLL AF4-AF9 inh 13.5, S100A4 MyoIIA 4.0, RAD52 inh 50.1*, dFosB act -80.8 and RAD52 DNA ctr inactive.
`CN(C)CCCNc1nc2cc(-c3cccc(C(F)(F)F)c3)sc2c(=O)n1C` gave RAD54 inh 28.2, MLL AF4-AF9 inh 10.4, S100A4 MyoIIA -6.9, RAD52 inh 65.7* and RAD52 DNA ctr inconclusive.
`C[C@@H]1CN([C@H](C)CO)C(=O)c2cc(NC(=O)c3ccncc3)ccc2O[C@@H](C)CCCCO[C@H]1CN(C)Cc1ccc(C(F)(F)F)cc1` gave RAD54 inh -0.2, MLL AF4-AF9 inh 3.9, S100A4 MyoIIA 3.4 and RAD52 inh -26.0.
For COc1ccc(NC(=O)Nc2ccc3c(c2)C(=O)N([C@@H](C)CO)C[C@H](C)[C@@H](CN(C)Cc2ccccc2)OCCCC[C@H](C)O3)cc1 the results were RAD54 inh 0.7, MLL AF4-AF9 inh 6.9, S100A4 MyoIIA 56.9 and RAD52 inh 32.4.
Screening CCn1c(C)c(C)c2cc(C(=O)NCCCN3CCCCC3)ccc21 returned RAD54 inh -0.9, MLL AF4-AF9 inh 10.7, S100A4 MyoIIA -48.4, RAD52 inh -6.9 and dFosB act 0.9.
Screening CN(C)CCCOc1ccc(-c2cc3nc(NCc4cccnc4)n(C)c(=O)c3s2)cn1 returned RAD54 inh 45.8, MLL AF4-AF9 inh -0.9, S100A4 MyoIIA -7.8, RAD52 inh 60.3* and RAD52 DNA ctr inactive.
For Cc1ccccc1S(=O)(=O)N[C@H]1CC[C@H](CCn2cc(-c3ccccc3)nn2)O[C@@H]1CO the results were RAD54 inh -8.3, MLL AF4-AF9 inh -2.2, S100A4 MyoIIA 6.6 and RAD52 inh 18.0.
`CN1CCN(c2cc(-c3cc(O)c4ncccc4c3)ccn2)CC1` gave RAD54 inh 26.0, MLL AF4-AF9 inh 83.9*, S100A4 MyoIIA -5.1, RAD52 inh 106.9*, dFosB act 12.9 and RAD52 DNA ctr inactive.
Screening O=C(Nc1ccn(CCCN2CCN(Cc3cccc4ccccc34)CC2)c(=O)n1)OCc1ccccc1 returned MLL AF4-AF9 inh 14.9, S100A4 MyoIIA -10.5, RAD52 inh 52.2* and RAD52 DNA ctr inactive.
For Fc1ccccc1CNc1nc(NCC2CC2)nc2ccsc12 the results were RAD54 inh -8.7, MLL AF4-AF9 inh 3.2, S100A4 MyoIIA 1.0, RAD52 inh 51.2* and RAD52 DNA ctr inactive.
For COc1ccc(S(=O)(=O)Nc2ccc3c(c2)C(=O)N([C@H](C)CO)C[C@@H](C)[C@H](CN(C)S(C)(=O)=O)OCCCC[C@@H](C)O3)cc1 the results were RAD54 inh 2.3, MLL AF4-AF9 inh -3.3, S100A4 MyoIIA 15.8 and RAD52 inh -10.1.
`NCCCC[C@H]1CNC(=S)N1CC1CCCCC1` gave RAD54 inh 6.2, MLL AF4-AF9 inh 18.7, S100A4 MyoIIA -2.3, RAD52 inh 84.6*, dFosB act 0.0 and RAD52 DNA ctr inactive.
For Cc1ccc(SCCc2cc[n+](CC(=O)c3ccccc3)cc2)cc1 the results were MLL AF4-AF9 inh 10.4, S100A4 MyoIIA -20.4, RAD52 inh 53.9*, dFosB act -3.1 and RAD52 DNA ctr inactive.
CN1CCN(CCCNc2nc3ccccc3c3nc(-c4ccccc4)nn23)CC1 was read as MLL AF4-AF9 inh 19.2, S100A4 MyoIIA 7.9, RAD52 inh 66.1*, dFosB act -28.3 and RAD52 DNA ctr inactive.
`NC(=NCc1ccccc1)NN=Cc1ccnc2ccccc12` gave MLL AF4-AF9 inh 26.7*, S100A4 MyoIIA 0.5, RAD52 inh 64.3* and RAD52 DNA ctr inactive.
For CC(C)(C)S(=O)N1Cc2cc(C(=O)NCCCN3CCOCC3)nc(-c3cccc(-c4cc5ccccc5o4)c3)c2[C@@H]1CCO (stereo partly specified) the results were RAD54 inh -9.4, MLL AF4-AF9 inh 2.7, S100A4 MyoIIA -25.6, RAD52 inh -3.5 and RAD52 DNA ctr inactive.
Screening c1ccc(C2c3[nH]c4ccccc4c3CCN2Cc2cccn2-c2ccccn2)nc1 (stereo unspecified) returned RAD54 inh 5.7, MLL AF4-AF9 inh inconclusive, S100A4 MyoIIA -3.6, RAD52 inh -5.1 and dFosB act -5.5.
Screening COc1ccc(OC)c(Nc2cc(C)c3ccccc3n2)c1 returned RAD54 inh -2.5, MLL AF4-AF9 inh 14.1, S100A4 MyoIIA -6.7, RAD52 inh -7.1 and dFosB act 0.5.
Screening COCCCNC(=O)[C@@]1(C)c2ccccc2C(=O)N(Cc2cc(F)cc(C(F)(F)F)c2)[C@H]1c1ccc(CO)cc1 returned RAD54 inh 4.3, MLL AF4-AF9 inh -0.7, S100A4 MyoIIA 21.6 and RAD52 inh 3.0.
C[C@@H]1CN([C@@H](C)CO)C(=O)c2cc(NC(=O)Nc3ccc(F)cc3)ccc2O[C@@H](C)CCCCO[C@@H]1CN(C)Cc1ccncc1 was read as RAD54 inh 3.4.

Screens (PubChem BioAssay)
